Key:
MCF7 = test: In vitro antitumor activity against MCF-7 carcinoma cell line.; type: functional, cell-based; settings: Homo sapiens
Procedure, shortened: (§1)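 MTT assay, 7-day format: 250–300 cells/well, adhered 24 h drug-free, then compound 1 pM–100 μM (n = 8), final DMSO <0.25%; RPMI 1640/10% FCS, 37 °C, 5% CO2. MTT added after exposure, 4 h, formazan dissolved in DMSO–glycine (4:1), absorbance 550 nm.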

MDA-MB-468 = test: In vitro antitumor activity against MDA-468 carcinoma cell line.; type: functional, cell-based; settings: Homo sapiens; procedure, shortened: as §1
NCI = test: In vitro antitumor activity against carcinoma cell lines by 2-day assay; type: functional, Homo sapiens
Procedure, shortened: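 NCI panel sulforhodamine B assay: line-specific seeding, 24 h drug-free, then five 10-fold dilutions (top 10^-4 M) for 2 days; growth inhibition from protein-stain optical density change; mean log GI50 across panel.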

Homo sapiens = test: In vitro concentration to reduce colony formation of human tumor xenografts to 30% of the control; type: functional
Procedure, shortened: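 Clonogenic colony-formation assay using cells from 22 human tumor xenografts, tested at 0.1, 1.0 and 10 μg/mL; colony inhibition expressed as T/C, with T/C < 30% scored active; IC70 concentration reported.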

| Structure (SMILES) | IC50 (MCF7) [µM] | IC50 (MDA-MB-468) [µM] | Mean log GI50 (NCI) [M] | Mean IC70 (Homo sapiens) [µg/mL] |
| --- | --- | --- | --- | --- |
| CC(=O)Nc1ccc(-c2nc3ccccc3[nH]2)cc1 | > 10 | > 10 | – | – |
| CC(=O)N(C(C)=O)c1ccc(-c2nc3ccccc3s2)cc1 | > 0.1 | > 0.1 | – | – |
| O=C(CCl)Nc1ccc(-c2nc3ccccc3s2)cc1 | > 0.01 | > 0.1 | -5.7 | 3.5 |
| CC(=O)N(C(C)=O)c1ccc(-c2nc3ccccc3s2)cc1C | > 10 | > 10 | – | – |
| O=C(CCl)Nc1ccc(-c2nc3ccccc3o2)cc1 | > 1 | > 1 | – | – |
| CC(=O)Nc1ccc(-c2nc3ccccc3s2)cc1I | > 0.1 | > 0.1 | -4.7 | – |
| Nc1ccc(-c2nc3ccccc3[nH]2)cc1 | > 10 | > 1 | – | – |
| CC(=O)N(C(C)=O)c1ccc(-c2nc3ccccc3s2)cc1Cl | > 10 | > 1 | – | – |
| O=C(Nc1ccc(-c2nc3ccccc3s2)cc1)c1ccccc1 | > 1 | > 1 | – | – |
| O=C(Nc1ccc(-c2nc3ccccc3s2)cc1)C(Cl)Cl | > 0.1 | > 0.1 | – | – |
| Nc1ccc(-c2nc3ccccc3s2)cc1 | > 0.01 | > 0.01 | -4.76 | 10 |
| CC(=O)Nc1ccc(-c2nc3ccccc3o2)cc1 | > 10 | > 10 | -4.27 | – |
| CC(=O)Nc1ccc(-c2nc3ccccc3s2)cc1Br | > 0.01 | > 0.1 | -4.52 | – |

Reference: ChEMBL document CHEMBL1132564, “Antitumor benzothiazoles. 7. Synthesis of 2-(4-acylaminophenyl)benzothiazoles and investigations into the role of acetylation in the antitumor activities of the parent amines” (J Med Chem, 1999)
